Assay outcomes as filed in PubChem BioAssay.
The list is not random: actives were taken first. Their share in the collection is about 3.3%.
Xi reactivation: X-chromosome reactivation activator. 360,000 compounds, 0.055% hits. activation, % at 7.58 µM. AID 743238. XiGFP mouse fibroblasts, % GFP-positive cells imaging, 3 d; cells co-treated with 5-aza-dC sensitizer; scaled so ellipticine positive control = 100%;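 active = mean normalized replicate activation at least 10% and every replicate at or above 10%; inconclusive = only one of the two criteria met; inactive = mean below 10% and not all replicates reach 10%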
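System: XiGFP fibroblasts, SV40-immortalized. Medium: DMEM plus 5-aza-dC sensitizer. Doses: single point. Timing: 3 d treatment, 15 min room-temperature fixation. Control set: ellipticine 6 µM.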
PglD DTNB: PglD (C. jejuni) enzyme inhibition; 360,000 compounds, 0.098% hits; inhibition, % at 12.5 µM; purified PglD enzyme, DTNB colorimetric CoA detection; in the data active = inhibition above about 16%, passing the limit was not always enough; inconclusive = no clear call, values can overlap the other calls
E-sel inducer: E-selectin induction on HUVECs; P16581; HUVEC E-selectin immunofluorescence imaging; normalized: neutral wells 0, TNF-alpha wells 100; activation, % at 7.58 µM; 260,000 compounds, 0.37% hits;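 active = mean E-selectin-positive cell signal at least 10% of the positive control, reached in at least 60% of replicates, without over 20% cell loss; inconclusive = no rule given, readout overlaps actives, possibly toxicity-flagged; inactive = the rest, including those meeting only one limit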
Target sequence (P16581 whole entry, looked up): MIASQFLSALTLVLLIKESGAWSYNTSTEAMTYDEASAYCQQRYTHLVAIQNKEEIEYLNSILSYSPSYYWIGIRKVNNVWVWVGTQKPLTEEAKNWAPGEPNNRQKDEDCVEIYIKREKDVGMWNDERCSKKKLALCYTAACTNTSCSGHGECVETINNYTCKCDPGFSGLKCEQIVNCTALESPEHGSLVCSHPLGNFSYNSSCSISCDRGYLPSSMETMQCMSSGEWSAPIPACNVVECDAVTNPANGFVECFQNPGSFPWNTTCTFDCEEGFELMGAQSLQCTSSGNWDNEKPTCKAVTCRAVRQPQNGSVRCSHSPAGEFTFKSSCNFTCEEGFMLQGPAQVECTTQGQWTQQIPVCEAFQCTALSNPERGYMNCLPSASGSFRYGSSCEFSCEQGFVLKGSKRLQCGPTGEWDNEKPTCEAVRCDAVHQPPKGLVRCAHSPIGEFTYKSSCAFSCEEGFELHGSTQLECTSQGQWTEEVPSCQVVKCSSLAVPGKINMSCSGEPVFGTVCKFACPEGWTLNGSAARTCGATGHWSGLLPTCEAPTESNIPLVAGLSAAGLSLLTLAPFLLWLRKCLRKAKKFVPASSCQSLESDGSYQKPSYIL
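System: HUVEC / Compound: single concentration / Signal: immunofluorescence imaging / Read-out: percent E-selectin-positive cells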
DENV2 CPE: inhibitors of DENV2 cytopathic effect; DENV2-infected cells, cytopathic effect rescue, plate reader; 350,000 compounds, 1.7% hits; CPE inhibition, % at 9.99 µM; in the data active = CPE inhibition above about 20%, passing the limit was not always enough; inconclusive = no clear call, values can overlap the other calls; tested in BHK-21 cells
FGF22 binding: shifts melting point of recombinant human FGF22. recombinant FGF22 thermal shift, SYPRO orange fluorescence; percent of sucrose octasulfate shift, DMSO zero. activity (Tm shift, normalised), % at 9.99 µM. 340,000 compounds, 1.5% hits. Q9HCT0;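 active = mean Tm shift, scaled 0 neutral to 100 positive control, at about 1.3% or above, every replicate too, limit read from the data; inconclusive = no clear call, values can overlap the other calls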
Target sequence (Q9HCT0 whole entry, looked up): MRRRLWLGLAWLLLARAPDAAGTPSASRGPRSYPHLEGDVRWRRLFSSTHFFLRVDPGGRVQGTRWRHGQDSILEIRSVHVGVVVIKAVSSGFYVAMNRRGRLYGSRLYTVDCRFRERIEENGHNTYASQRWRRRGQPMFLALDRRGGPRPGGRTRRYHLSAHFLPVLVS
Statin myotox sup: suppressors of simvastatin-induced myotoxicity in C2C12 myotubes; 330,000 compounds, 0.78% hits; rescue of ATP level, % at 7.49 µM; ATP luminescence, 48 h; scaled: DMSO 0, geranylgeraniol control 100;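 active = mean ATP rescue above about 67%, or every replicate alone reaching that limit, limit read from the data, passing the limit was not always enough; inconclusive = no clear call, values can overlap the other calls; inactive = mean under the limit and some replicate under it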;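 note: myotubes were challenged with 10 µM simvastatin during compound exposure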
Each line names hits and unclear results; the compound was inactive in the other large screens; ! = not confirmed by another sample.

C1CCCC(N2CCNCC2)CC1	none (no result: Xi reactivation, E-sel inducer, DENV2 CPE, FGF22 binding)
CC(=O)OC1CC(n2ccc(NC(=O)c3ccccc3)nc2=O)OC1CO (stereo not given)	Statin myotox sup 128 (no result: Xi reactivation, E-sel inducer, DENV2 CPE, FGF22 binding)
O=C(O)CSc1ccn(Cc2ccccc2)c1	DENV2 CPE 51
COc1cccc(NC(=O)COc2coc(CN3CCN(c4ccccc4)CC3)cc2=O)c1	none (no result: E-sel inducer)
CCCN1C[C@H](C)[C@@H](OC)CN(C)C(=O)c2cc(NC(=O)Nc3ccccc3F)ccc2OC[C@H]1C	DENV2 CPE 29
CC(C)(C)OC(=O)NCCCCCc1cn([C@@H](CO)C(=O)NCCCCCCCCCCC(=O)N2CCN(C(=O)OC(C)(C)C)CC2)nn1	FGF22 binding 1.3
Nn1c(SCc2cccc(Oc3ccccc3)c2)nnc1C(F)(F)F	FGF22 binding 43 (no result: PglD DTNB, Statin myotox sup)
CCOc1cccc(C(=O)NC(=S)Nc2ccc(Cl)cc2C(=O)O)c1	FGF22 binding 43.5 (no result: PglD DTNB, Statin myotox sup)
N#C[C@H]1[C@H](c2ccc(C#Cc3ccc(F)cc3)cc2)[C@H](CO)N1C(=O)C1CC1	none
O=C(CNS(=O)(=O)c1ccccc1)N/N=C\c1ccc(Cl)cc1	none (no result: E-sel inducer, DENV2 CPE, FGF22 binding)
C[C@@H]1CCCCO[C@H](CN(C)C(=O)c2ccccc2)[C@H](C)CN([C@H](C)CO)C(=O)c2cc(NS(=O)(=O)c3cn(C)cn3)ccc2O1	none (no result: FGF22 binding, Statin myotox sup)
C[C@@H]1CN([C@H](C)CO)C(=O)c2cccc(NC(=O)c3ccncc3)c2O[C@H]1CN(C)S(=O)(=O)c1ccccc1	E-sel inducer 32, DENV2 CPE inconclusive
CC(=O)N(C)C[C@H]1Oc2cc(C#Cc3cccnc3)ccc2S(=O)(=O)N([C@@H](C)CO)C[C@@H]1C	none
C[C@@H]1CCCCO[C@H](CN(C)C(=O)Nc2ccc(C(F)(F)F)cc2)[C@@H](C)CN([C@@H](C)CO)C(=O)c2cc(NS(=O)(=O)c3cn(C)cn3)ccc2O1	none (no result: Statin myotox sup)
CCS(=O)(=O)N1CC2(CN(Cc3ccccc3F)[C@H](CO)c3[nH]c4cc(OC)ccc4c32)C1	none (no result: PglD DTNB, Statin myotox sup)
CCc1ccc(N2C(=O)CN(CC(=O)OC)C2=S)cc1	none (no result: PglD DTNB, E-sel inducer, Statin myotox sup)
C=C(C)C(=O)N1CC2(CC(c3cccc(NC(=O)/C=C\C)c3)=NO2)C[C@H]1C(N)=O (stereo not given in full)	DENV2 CPE 128
COC(=O)CCc1cccc(CCC(=O)OC)c1	DENV2 CPE 46
O=C(Cn1nnc2c(cnn2-c2ccc(F)cc2)c1=O)Nc1ccccc1C(F)(F)F	FGF22 binding 43.1 (no result: PglD DTNB, E-sel inducer, DENV2 CPE, Statin myotox sup)
CCCN1C[C@@H](C)[C@H](OC)CN(C)C(=O)c2cc(NS(C)(=O)=O)ccc2OC[C@@H]1C	none (no result: DENV2 CPE, FGF22 binding)
COc1cccc(CNC(=O)C[C@@H]2CC[C@H](NC(=O)C3CCC3)[C@@H](CO)O2)c1	none
CCCNC(=O)Cc1c(O)c2ccccc2[nH]c1=O	Statin myotox sup 108 (no result: Xi reactivation, PglD DTNB, E-sel inducer, DENV2 CPE, FGF22 binding)
CC(C)C#Cc1cnc2c(c1)C(=O)N([C@H](C)CO)C[C@H](C)[C@H](CN(C)C(=O)Nc1ccc(F)cc1)O2	none
CNc1ccc(/C=C2\COc3ccccc3C2=O)cc1[N+](=O)[O-]	none (no result: Xi reactivation, E-sel inducer, DENV2 CPE, FGF22 binding)
Cc1cc(C)c(C(=O)COC(=O)CN2C(=O)NC3(CCCC3)C2=O)cc1C	FGF22 binding 43.1
Cc1ccc(S(=O)(=O)Nc2ccc3c(c2)C(=O)N([C@H](C)CO)C[C@H](C)[C@H](CN(C)S(=O)(=O)c2ccc(Cl)cc2)OCCCC[C@@H](C)O3)cc1	DENV2 CPE 65.8 (no result: Statin myotox sup)
COc1ccc(NC(=O)N(C)C[C@@H]2Oc3c(NC(=O)Nc4ccc(C(F)(F)F)cc4)cccc3C(=O)N([C@@H](C)CO)C[C@@H]2C)cc1	none (no result: PglD DTNB, DENV2 CPE, FGF22 binding, Statin myotox sup)
CCN(c1ccccc1)S(=O)(=O)c1ccc(OC)c(NC(=O)C2CCC2)c1	DENV2 CPE 68 (no result: E-sel inducer)
O=C(CC1CC1)N1[C@@H](CO)[C@@H](c2ccccc2)C12CN(Cc1cc(F)ccc1F)C2	none (no result: PglD DTNB, Statin myotox sup)
Cc1cc(C)n2cc(CSCC(=O)O)nc2n1	none (no result: PglD DTNB, DENV2 CPE, FGF22 binding)
O=C(NCCc1ccccc1)c1ccc(S(=O)(=O)N2CCCCC2)cc1	none
O=C(CC(F)(F)F)N1C[C@H]2[C@@H](c3ccccc31)[C@H](CO)N2C(=O)C1CCCC1	none
CCOC(=O)N1CCC(C(=O)NNC(=O)c2ccc(Cl)cc2Cl)CC1	DENV2 CPE 45.3 (no result: E-sel inducer)
CC(OC(=O)c1nsc(Cl)c1Cl)C(=O)NCCc1ccccc1 (stereo not given)	E-sel inducer 29
CCCOc1cccc(C(=O)O)c1	Statin myotox sup 98 (no result: Xi reactivation, E-sel inducer, DENV2 CPE, FGF22 binding)
C[C@@H]1CN([C@H](C)CO)S(=O)(=O)c2ccc(-c3cccc(C(=O)N(C)C)c3)cc2O[C@H]1CN(C)C(=O)Nc1ccc(F)cc1	DENV2 CPE 27.1!
O=C(C[C@H]1CC[C@@H](NC(=O)c2cccnc2)[C@@H](CO)O1)NCCN1CCCCC1	DENV2 CPE inconclusive
CC(C)NC(=O)N(C)C[C@@H]1Oc2ccc(NS(C)(=O)=O)cc2C(=O)N([C@@H](C)CO)C[C@@H]1C	DENV2 CPE 20 (no result: FGF22 binding)
CO[C@@H]1CN(C)C(=O)c2ccc(NC(=O)Nc3ccc(C(F)(F)F)cc3)cc2OC[C@@H](C)NC[C@@H]1C	none (no result: PglD DTNB, Statin myotox sup)
CCC12CN3CC(CC)(CN(C1)C3c1ccc([N+](=O)[O-])o1)C2=O (stereo not given)	FGF22 binding 43 (no result: PglD DTNB, E-sel inducer, Statin myotox sup)
CC(C)NC(=O)Nc1ccc2c(c1)C(=O)N(C)C[C@H](C)[C@@H](CN(C)C(=O)OC(C)(C)C)O2	none (no result: PglD DTNB, E-sel inducer, DENV2 CPE, FGF22 binding, Statin myotox sup)
O=C(C[C@H]1CC[C@@H]2[C@H](COC[C@H](O)CN2C(=O)c2ccc(F)cc2)O1)NCc1cccc(F)c1	none
O=C(C[C@@H]1CC[C@@H](NC(=O)c2cccc(F)c2)[C@H](CO)O1)NCCN1CCCC1	DENV2 CPE inconclusive
Cc1noc(C)c1NC(=O)Nc1ccc2c(c1)CC(=O)N([C@@H](C)CO)C[C@H](C)[C@H](CN(C)C)O2	DENV2 CPE 21
COc1cc(NC(=O)c2nccnc2N)cc(C(=O)Nc2cccc(C(F)(F)F)c2)c1	none
COc1cccc(NC(=O)CCN2CCN(c3ccccc3F)CC2)c1	Statin myotox sup 77.6 (no result: Xi reactivation, E-sel inducer, DENV2 CPE, FGF22 binding)
CC(C)NC(=O)Nc1cccc2c1O[C@H](CN(C)Cc1ccc(Cl)c(Cl)c1)[C@H](C)CN([C@@H](C)CO)C2=O	E-sel inducer 29.6
O=C(CSc1nc(-c2ccccc2)c(-c2ccccc2)o1)Nc1nncs1	Statin myotox sup 102 (no result: Xi reactivation, E-sel inducer, DENV2 CPE, FGF22 binding)
COC(=O)C[C@@H]1CC[C@@H]2[C@H](COc3ccc(NS(=O)(=O)c4cccc(F)c4)cc3C(=O)N2C)O1	none
C[C@@H]1CN([C@H](C)CO)C(=O)Cc2cc(NC(=O)CCCCCC(=O)Nc3ccccc3N)ccc2O[C@@H]1CN(C)Cc1ccc(Cl)c(Cl)c1	DENV2 CPE 84, Statin myotox sup 85
C[C@H]1CN([C@@H](C)CO)C(=O)c2cccc(NC(=O)c3ccncc3)c2O[C@@H]1CN(C)S(=O)(=O)c1ccccc1	none
COc1ccc(/C(C)=N/NC(=O)Cc2c(C)nc(C)[nH]c2=O)cc1	none (no result: PglD DTNB, E-sel inducer, Statin myotox sup)
